Like-named read-outs stand apart in the source and are kept apart here.
Experiments:
[1] = molecular target: tCatL (trypanosomal cathepsin-L) (Trypanosoma brucei rhodesiense, UniProt Q95PM0); assay: tCatL inhibition assay; format: biochemical; conditions: at 10 μM after 1 hour
Summary of the method: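 Recombinant tCatL was expressed in Pichia pastoris and purified. Inhibition was run by a previously published protocol, with E-64 as the positive control.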

[2] = tested on: Bloodstream forms of T. b. gambiense (130R); assay: T. b. gambiense growth inhibition, resazurin assay; format: cell-based, Trypanosoma brucei gambiense; conditions: for SI (CC50/EC50), T.b.g: Hep G2 CC50 / T.b.g EC50
[3] = tested on: bloodstream forms of T. brucei brucei (strain 427); assay: T. b. brucei growth inhibition, Alamar blue assay; format: cell-based, Trypanosoma brucei brucei; conditions: Hep G2 CC50 / T.b.b EC50
[4] = tested on: Bloodstream forms of T. b. rhodesiense (STIB 900); assay: T. b. rhodesiense growth inhibition, resazurin assay; format: cell-based, Trypanosoma brucei rhodesiense; conditions: for SI (CC50/EC50), T.b.r: Hep G2 CC50 / T.b.r EC50
[5] = Human liver microsome stability; format: in vitro ADME; conditions: liver microsomes
[6] = tested on: T. b. brucei AnTat1.1 trypomastigotes expressing Renilla luciferase; assay: T. b. brucei acute infection mouse efficacy; format: in vivo, BALB/c mice; conditions: 5 consecutive days; for parasite growth in vivo, intraperitoneal: 100 mpk IP; for parasite growth in vivo, oral: 100 mpk oral gavage
T. b. rhodesiense = conditions: 100 mpk once a day; ref as previously reported; cited from earlier work
[7] = 25 mpk; ref as previously reported; cited from earlier work
[8] = Single-dose pharmacokinetics in mice; format: in vivo, mice (C57BL/6; conditions: male, C57BL/6, mouse, plasma, oral, 5 mg/kg
[9] = tested on: T. b. rhodesiense STIB 900-luc; assay: T. b. rhodesiense acute infection mouse efficacy; format: in vivo, NMRI mice; conditions: four days; for animals surviving to 60 days with no detectable parasitemia: oral
Summary of the method: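 Female NMRI mice, five per group, were inoculated i.p. with 1 x 10^4 bloodstream-form STIB 900-luc. Oral gavage started day 3 post-infection for four consecutive days, in PBS with 0.5% hydroxyl-methylcellulose and 0.5% Tween 80. Three mice were infected-untreated controls. Parasitemia was tracked by whole-animal bioluminescence imaging after D-luciferin: twice weekly for two weeks after treatment, then weekly to day 60. Cure meant a day-60 signal not above background.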

For `CC(C)C[C@H](NC(=O)[C@H]1O[C@@H]1C(=O)O)C(=O)NCCCCN=C(N)N` [Compound E64, E-64, reference compound], the “Percentage inhibition of tCatL” value [1] was 100%.
For `CNC(=O)CCCNC(=O)c1ccc([N+](=O)[O-])s1` [Compound 17, N-[4-(methylamino)-4-oxobutyl]-5-nitrothiophene-2-carboxamide], the “Percentage inhibition of tCatL” value [1] was “inactive”.
For `O=C(NC/C=C/S(=O)(=O)c1ccccc1)c1ccc([N+](=O)[O-])s1` [Compound 4, (E)-5-nitro-N-[3-(phenylsulfonyl)allyl]thiophene-2-carboxamide], the “SI (CC50/EC50), T.b.g” value [2] was 63.81, the “SI (CC50/EC50), T.b.b” value [3] was 3.21 and the “SI (CC50/EC50), T.b.r” value [4] was 33.47.
With `O=C(N[C@H](/C=C/S(=O)(=O)c1ccccc1)CCc1ccccc1)c1ccc([N+](=O)[O-])o1` [Compound 1] the half-life [5] was 10.8 min.
With `CS(=O)(=O)CCCNC(=O)c1cccs1` [Compound 16, N-[3-(methylsulfonyl)propyl]thiophene-2-carboxamide] the “Percentage inhibition of tCatL” value [1] was “inactive”.
Work on `Nc1nc(N)nc(Nc2ccc([As]3SCC(CO)S3)cc2)n1` (stereo not shown) [Melarsoprol, reference compound] yielded an EC50 ([2]; Trypanosoma brucei, GAMBIENSE, 68 h, read-out: T.b.g EC50, 130R, 68 h incubation) of 7 ± 3 nM.
In the case of `O=C(N[C@H](/C=C/S(=O)(=O)c1ccccc1)CCc1ccccc1)c1cc(Cl)c([N+](=O)[O-])[nH]1` [Compound 3, (S,E)-4-chloro-5-nitro-N-[5-phenyl-1-(phenylsulfonyl)pent-1-en-3-yl]-1H-pyrrole-2-carboxamide], the “SI (CC50/EC50), T.b.b” value [3] is reported as >5.13.
For `CS(=O)(=O)/C=C/CNC(=O)c1ccc([N+](=O)[O-])o1` [Compound 7, (E)-N-[3-(methylsulfonyl)allyl]-5-nitrofuran-2-carboxamide], the “parasite growth in vivo, intraperitoneal” value [6] was “ineffective” and the “parasite growth in vivo, oral” value [6] was “reduced parasitemia”.
In the case of `CSc1ccc(OCc2ncc([N+](=O)[O-])n2C)cc1` [fexinidazole], the “infected mice treated (cured)” value (T. b. rhodesiense) is listed as 4 out of 4 and the half-life [7] is listed as 48 min.
For `CNC(=O)/C=C/CNC(=O)c1ccc([N+](=O)[O-])s1` [Compound 10, (E)-N-[4-(methylamino)-4-oxobut-2-en-1-yl]-5-nitrothiophene-2-carboxamide], the “SI (CC50/EC50), T.b.g” value [2] was > 576.92, the concentration at 2 h [8] was 720 nM and the “animals surviving to 60 days” value ([9]; 100 mpk b.i.d, orally) was 3 out of 5. For the same compound, the “animals surviving to 60 days with no detectable parasitemia” value ([9]; 200 mpk once daily) was 4 out of 5, the “animals surviving to 60 days with no detectable parasitemia” value ([9]; 200 mpk twice daily) was 4 out of 5 and the “SI (CC50/EC50), T.b.b” value [3] was > 138.88. The “SI (CC50/EC50), T.b.r” value [4] was > 535.71, the EC90 ([4]; Trypanosoma brucei, RHODESIENSE|STIB900, read-out: EC90 for T. b. rhodesiense) was 210 nM and the “parasite growth in vivo, intraperitoneal” value [6] was “suppressed parasite growth”. The “parasite growth in vivo, oral” value [6] was “suppressed parasite growth”.
With `CNC(=O)CCCNC(=O)c1cccs1` [Compound 18, N-[4-(methylamino)-4-oxobutyl]thiophene-2-carboxamide] the “Percentage inhibition of tCatL” value [1] was “inactive”.
With `O=C(NC/C=C/S(=O)(=O)c1ccccc1)c1ccco1` [Compound 6, (E)-N-[3-(phenylsulfonyl)allyl]furan-2-carboxamide] the “SI (CC50/EC50), T.b.b” value [3] was 34.02.
With `CNC(=O)/C=C/CNC(=O)c1ccc([N+](=O)[O-])o1` [Compound 11, (E)-N-[4-(methylamino)-4-oxobut-2-en-1-yl]-5-nitrofuran-2-carboxamide] the “SI (CC50/EC50), T.b.g” value [2] was > 159.57, the “SI (CC50/EC50), T.b.b” value [3] was > 44.38 and the “SI (CC50/EC50), T.b.r” value [4] was > 340.91.

— publication PMC10843616 (European journal of medicinal chemistry, 2023)
